Source: ChEMBL document CHEMBL4138145, “Cyclic Cystine-Bridged Peptides from the Marine Sponge Clathria basilana Induce Apoptosis in Tumor Cells and Depolarize the Bacterial Cytoplasmic Membrane” (J Nat Prod, 2017)
Values after ≈ are worked out from the molar mass of the structure shown. Active and inactive are the calls of the source. No cut-off for these calls is given here. Where a SMILES comes first, the peptide text is derived from it. Bridges are numbered along the chain shown (N, C = ends). The star is where a group is joined. X1 = CC(C)[C@H](C)C(=O)*; X2 = C(=C\c1ccccc1)/N*

Tests used:
[1] = tested on: Mycobacterium tuberculosis; test: Antimicrobial activity against Mycobacterium tuberculosis H37Rv up to 100 uM after 5 days by resazurin dye based assay; format: functional, organism-based
In short: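 M. tuberculosis H37Rv was grown aerobically at 37 °C in Middlebrook 7H9 with ADS enrichment, 0.5% glycerol and 0.05% tyloxapol, then precultured to log phase (OD600 0.5−1). Cells were seeded at 1 × 10^5 per well on 2-fold dilutions over 100−0.78 μM and held 5 days at 37 °C. Resazurin was added for 16 h at ambient temperature, then cells were formalin-fixed and fluorescence read (ex 540, em 590 nm). Growth is relative to rifampicin (0%) and DMSO (100%).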

A2780 = test: Cytotoxicity against human A2780 cells assessed as reduction in cell viability after 72 hrs by MTT assay; format: functional, cell-based; conditions: A2780, 72 h
In short: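 A2780 ovarian carcinoma cells were grown in RPMI-1640 with 10% FBS, penicillin and streptomycin, about 9000 cells/well, preincubated overnight. Increasing compound concentrations were applied for 72 h, then MTT was added. Absorbance read at 544 nm minus the 690 nm reference.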

Ramos [2] = test: Cytotoxicity against human Ramos cells assessed as reduction in cell viability after 24 hrs by MTT assay; format: functional, cell-based
In short: (§1)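 Suspension cells at 5 × 10^5 cells/mL, exposed 24 h to varying compound concentrations; 0.1% v/v DMSO as negative control. MTT added to 1 mg/mL final for 60 min, cells pelleted, formazan extracted in DMSO for 25 min at rt, A570 read with 650 nm reference. Viability relative to DMSO set at 100%; IC50 from fitted curves.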

[3] = Cytotoxicity against human Jurkat 16 cells assessed as reduction in cell viability after 24 hrs by MTT assay; format: functional, cell-based; in short: as §1
NOMO-1 = test: Cytotoxicity against human NOMO1 cells assessed as reduction in cell viability after 24 hrs by MTT assay; format: functional, cell-based; conditions: NOMO-1, 24 h; in short: as §1
HL-60 = test: Cytotoxicity against human HL60 cells assessed as reduction in cell viability after 24 hrs by MTT assay; format: functional, cell-based; conditions: HL-60, 24 h; in short: as §1
Homo sapiens [4] = species: Homo sapiens; test: Induction of apoptosis in human Jurkat 16 cells assessed as activation of caspase 3 at 10 uM using Ac-DEVD-AMC as substrate measured up to 4 hrs by immuno blot analysis; format: functional, cell-based
Homo sapiens [5] = species: Homo sapiens; test: Induction of apoptosis in human Jurkat 16 cells assessed as maximum activation of caspase 3 at 10 uM using Ac-DEVD-AMC as substrate measured after 6 to 7 hrs by immuno blot analysis; format: functional, cell-based
Ramos [6] = test: Induction of apoptosis in human Ramos cells assessed as activation of caspase 3 at 10 uM using Ac-DEVD-AMC as substrate measured up to 4 hrs by immuno blot analysis; format: functional, cell-based
Ramos [7] = test: Induction of apoptosis in human Ramos cells assessed as maximum activation of caspase 3 at 10 uM using Ac-DEVD-AMC as substrate measured after 6 to 7 hrs by immuno blot analysis; format: functional, cell-based
Homo sapiens [8] = species: Homo sapiens; test: Induction of apoptosis in human Jurkat 16 cells assessed as activation of caspase 3 at 1 uM using Ac-DEVD-AMC as substrate measured up to 4 hrs by […]; format: functional, cell-based
Homo sapiens [9] = species: Homo sapiens; test: Induction of apoptosis in human Jurkat 16 cells assessed as maximum activation of caspase 3 at 1 uM using Ac-DEVD-AMC as substrate measured after 6 to 7 hrs by immuno blot analysis; format: functional, cell-based
Ramos [10] = test: Induction of apoptosis in human Ramos cells assessed as activation of caspase 3 at 1 uM using Ac-DEVD-AMC as substrate measured up to 4 hrs by immuno blot analysis; format: functional, cell-based
Ramos [11] = test: Induction of apoptosis in human Ramos cells assessed as maximum activation of caspase 3 at 1 uM using Ac-DEVD-AMC as substrate measured after 6 to 7 hrs by immuno blot analysis; format: functional, cell-based
Homo sapiens [12] = species: Homo sapiens; test: Induction of apoptosis in human Jurkat 16 cells assessed as increase in PARP cleavage at 10 uM measured up to 4 to 8 hrs by immuno blot analysis; format: functional, cell-based
Ramos [13] = test: Induction of apoptosis in human Ramos cells assessed as increase in PARP cleavage at 10 uM measured up to 4 to 8 hrs by immuno blot analysis; format: functional, cell-based
In short: (§2)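 Ramos cells were exposed for 2–8 h with or without Q-VD-OPh 10 μM; staurosporine 2.5 μM served as positive control. Cells were lysed in Tris/Triton buffer with phosphatase and protease inhibitors. Then 25 μg protein was run on 10% SDS-PAGE and blotted to PVDF for PARP cleavage, with β-actin as loading control.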

Ramos [14] = test: Induction of apoptosis in human Ramos cells assessed as PARP cleavage at 10 uM cotreated with pan-caspase inhibitor QVD-OPh measured after 2 to 8 hrs by Western blot analysis; format: functional, cell-based; in short: as §2
MEF = test: Inhibition of autophagy in mouse MEF expressing mCitrine-hLC3B assessed as reduction in amino acid starvation-induced degradation of LC3 at 10 uM after 4 hrs by flow cytometry; format: functional, cell-based
In short: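 MEFs stably expressing mCitrine-hLC3B were held 4 h in full medium or EBSS starvation medium with 10 μM compound; bafilomycin A1 10 nM was the inhibition control. Cells were trypsinized, washed and read by flow cytometry for median mCitrine fluorescence. Values normalized to DMSO-treated full-medium cells; mean ± SD of 3 independent analyses; Student's t test.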

Staphylococcus aureus [15] = test: Antimicrobial activity against Staphylococcus aureus after 16 to 20 hrs by broth micro dilution method; format: functional
In short: (§3)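 Broth microdilution per CLSI in cation-adjusted Mueller-Hinton broth. Inoculum made by direct colony suspension, 5 × 10^5 CFU/mL final, added to serial 2-fold compound dilutions. Plates kept 16–20 h at 37 °C in ambient air. MIC is the lowest concentration with no visible growth. Strains are ATCC CLSI quality-control strains; A. baumannii 09987 is a Bonn clinical isolate.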

Enterococcus faecium = test: Antimicrobial activity against vancomycin-resistant Enterococcus faecium isolate BM 4147-1 after 16 to 20 hrs by broth micro dilution method; format: functional
Klebsiella pneumoniae = test: Antimicrobial activity against Klebsiella pneumoniae after 16 to 20 hrs by broth micro dilution method; format: functional, organism-based; in short: as §3
Klebsiella aerogenes = test: Antimicrobial activity against Enterobacter aerogenes after 16 to 20 hrs by broth micro dilution method; format: functional, organism-based; in short: as §3
Escherichia coli = test: Antimicrobial activity against Escherichia coli after 16 to 20 hrs by broth micro dilution method; format: functional, organism-based; in short: as §3
Pseudomonas aeruginosa = test: Antimicrobial activity against Pseudomonas aeruginosa after 16 to 20 hrs by broth micro dilution method; format: functional, organism-based; in short: as §3
Acinetobacter baumannii = test: Antimicrobial activity against Acinetobacter baumannii isolate 09987 after 16 to 20 hrs by broth micro dilution method; format: functional, organism-based; in short: as §3
Bacillus subtilis [16] = test: Induction of cell envelope stress in Bacillus subtilis isolate 1S34 assessed as increase in liaI promoter activity at 20 nmol after 14 to 18 hrs by beta-galactosidase reporter gene assay; format: functional, organism-based
In short: (§4)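 Agar-based β-galactosidase promoter-reporter assay. B. subtilis 1S34 grown to stationary phase in LB with spectinomycin 50 μg/mL, then set at 3 × 10^7 CFU/mL in LB soft agar (0.7%) containing X-Gal 150 μg/mL. Test compounds spotted at 20 nmol; reference antibiotics given on paper discs (5–30 μg). Plates read for promoter induction after 14–18 h at 30 °C.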

Bacillus subtilis [17] = test: Induction of cell envelope stress in Bacillus subtilis isolate 1S34 assessed as increase in ypuA promoter activity at 20 nmol after 14 to 18 hrs by beta-galactosidase reporter gene assay; format: functional, organism-based; in short: as §4
Bacillus subtilis [18] = test: Induction of DNA damage in Bacillus subtilis isolate 1S34 assessed as increase in yorB promoter activity at 20 nmol after 14 to 18 hrs by beta-galactosidase reporter gene assay; format: functional, organism-based; in short: as §4
Bacillus subtilis [19] = test: Induction of RNA damage in Bacillus subtilis isolate 1S34 assessed as increase in helD promoter activity at 20 nmol after 14 to 18 hrs by beta-galactosidase reporter gene assay; format: functional, organism-based; in short: as §4
Bacillus subtilis [20] = test: Induction of translation arrest in Bacillus subtilis isolate 1S34 assessed as increase in bmrC promoter activity at 20 nmol after 14 to 18 hrs by beta-galactosidase reporter gene assay; format: functional, organism-based
Staphylococcus aureus [21] = test: Disruption of inner membrane potential in Staphylococcus aureus NCTC 8325 at 0.2 uM measured after 30 to 60 mins by DiOC2(3) dye based fluorescence assay; format: functional, organism-based
In short: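 S. aureus NCTC 8325 grown to exponential phase in LB, resuspended in PBS at OD600 0.5, and loaded with 30 μM DiOC2(3) for 15 min before compound addition. Fluorescence read 30 and 60 min later: excitation 485 nm, emission 530 nm (green) and 630 nm (red). Controls were CCCP 5 μM and DMSO. Two runs on different days with independent cultures.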

CC[C@H](C)[C@@H]1NC(=O)[C@@H](NC(=O)[C@@H](C)C(C)C)CSSC[C@@H](C(=O)N/C=C/c2ccccc2)NC(=O)[C@H]([C@@H](C)CC)NC(=O)[C@H]([C@@H](C)CC)NC(=O)[C@H]([C@@H](C)CC)NC1=O (X1-CIIIIC-X2; disulfide 1-6)
Activity [1]: inactive
IC50 (A2780): 2.6 µM
IC50 (Ramos [2]): 5.9 µM
IC50 [3]: 4.6 µM
IC50 (NOMO-1): 10 µM
IC50 (HL-60): 28 µM
Activity (Homo sapiens [4]): Active
Activity (Homo sapiens [5]): Active
Activity (Ramos [6]): Active
Activity (Ramos [7]): Active
Activity (Homo sapiens [8]): inactive
Activity (Homo sapiens [9]): inactive
Activity (Ramos [10]): inactive
Activity (Ramos [11]): inactive
Activity (Homo sapiens [12]): Active
Activity (Ramos [13]): Active
Activity (Ramos [14]): inactive
inhibition (MEF): inactive
MIC (Staphylococcus aureus [15]): 6.2 µM (≈ 5.42 µg/mL)
MIC (Enterococcus faecium): 12 µM (≈ 10.5 µg/mL)
Activity (Klebsiella pneumoniae): inactive
Activity (Klebsiella aerogenes): inactive
Activity (Escherichia coli): inactive
Activity (Pseudomonas aeruginosa): inactive
Activity (Acinetobacter baumannii): inactive
Activity (Bacillus subtilis [16]): Active
Activity (Bacillus subtilis [17]): Active
Activity (Bacillus subtilis [18]): inactive
Activity (Bacillus subtilis [19]): inactive
Activity (Bacillus subtilis [20]): inactive
Activity (Staphylococcus aureus [21]): Active
